Test results reported in ChEMBL document CHEMBL4184175, “Design, synthesis and biological evaluation of novel indole-xanthendione hybrids as selective estrogen receptor modulators” (Bioorg Med Chem, 2018).
Active and inactive are the calls of the source. The rule behind the calls is not given here.

Key:
T47D [1] = test: Antiproliferative activity against human T47D cells after 48 hrs by MTT assay
Estrogen receptor = molecular target: T1, Estrogen receptor (Homo sapiens, UniProt P03372); test: Displacement of Fluormone-tagged ES2 from human recombinant ERalpha after 2 hrs by fluorescence polarization assay
T1 sequence (P03372 whole entry): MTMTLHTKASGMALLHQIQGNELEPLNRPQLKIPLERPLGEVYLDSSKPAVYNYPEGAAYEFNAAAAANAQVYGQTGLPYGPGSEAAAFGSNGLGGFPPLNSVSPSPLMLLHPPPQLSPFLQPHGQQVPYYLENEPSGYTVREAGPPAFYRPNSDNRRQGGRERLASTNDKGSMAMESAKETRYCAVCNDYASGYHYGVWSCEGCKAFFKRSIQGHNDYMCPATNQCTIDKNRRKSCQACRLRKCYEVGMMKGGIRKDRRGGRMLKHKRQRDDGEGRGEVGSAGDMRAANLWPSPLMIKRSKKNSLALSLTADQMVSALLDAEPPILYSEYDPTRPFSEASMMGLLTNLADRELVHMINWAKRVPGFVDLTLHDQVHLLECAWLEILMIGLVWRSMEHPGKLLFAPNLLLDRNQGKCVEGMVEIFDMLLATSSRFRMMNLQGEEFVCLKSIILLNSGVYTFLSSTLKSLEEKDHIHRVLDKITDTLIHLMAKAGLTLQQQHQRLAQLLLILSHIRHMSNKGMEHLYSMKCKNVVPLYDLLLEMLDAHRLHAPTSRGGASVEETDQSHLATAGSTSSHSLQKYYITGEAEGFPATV

PBMC = test: Cytotoxicity against human PBMC assessed as reduction in cell viability at 100 uM after 48 hrs by MTT assay; assay type: cell-based
In short: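 PBMCs isolated from human whole blood after RBC lysis, kept in RPMI-1640 with 10% FBS at 37 °C, 5% CO2; about 10^4 cells/well. MTT read-out as for T47D: 48 h exposure in FBS-free medium, MTT 0.5 mg/ml for 4 h, acidified DMSO, absorbance 570/620 nm, viability versus control.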

MCF7 = test: Antiproliferative activity against human MCF7 cells; assay type: functional
[2] = molecular target: T2, Estrogen receptor (Homo sapiens) (UniProt P03372); test: Displacement of Fluormone-tagged ES2 from human recombinant ERalpha up to 1000 nM after 2 hrs by fluorescence polarization assay
T2 sequence (whole entry): T1 sequence (P03372 whole entry)
In short: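 Fluorescence polarization competition: DMSO serial dilutions of compound mixed 1:1 with human recombinant ER-α/Fluormone complex, at least 2 h at room temperature protected from light; excitation 535 nm, emission 590 nm. Controls: buffer with 4% DMSO (maximum), oestradiol (minimum), free tracer. Percent inhibition fitted by nonlinear regression; IC50 = half displacement of bound ligand.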

[3] = molecular target: T2, Estrogen receptor (Homo sapiens); test: Binding affinity to ERalpha in human T47D cells assessed as downregulation of ERalpha mRNA level at 15 uM after 482 hrs by RT-PCR assay relative to control; assay type: cell-based; conditions: in the assay text read “48 hrs” for “482 hrs”
In short: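 T47D treated with 15 µM for 48 h; total RNA extracted with TRIzol, quality checked, converted to cDNA. ER-α amplified with gene-specific primers alongside GAPDH as loading control; products run on 1.2% agarose with EtBr and quantified by densitometry, normalised to GAPDH, relative to untreated cells; three independent experiments.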

[4] = Drug uptake in human T47D cell nucleus at 15 uM after 24 to 48 hrs by DAPI staining based confocal laser scanning microscopic method; assay type: ADME, subcellular
T47D [5] = test: Downregulation of ERalpha protein level in human T47D cells at 15 uM after 48 hrs by Western blot method relative to control; assay type: functional
In short: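 T47D cells grown in RPMI-1640 with 10% heat-inactivated FBS at 37 °C, 5% CO2, then exposed to 15 uM for 48 h. Lysis in modified RIPA (50 mM Tris-HCl pH 7.4, 1% NP-40, protease inhibitors); protein measured by Bradford. 50 ug run on 10% SDS-PAGE, then nitrocellulose. Rabbit anti-ER-alpha (HC-20) at 4 °C overnight, HRP secondary, ECL. Densitometry normalised to beta-actin versus untreated cells; three experiments.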

[6] = Drug uptake in human T47D cell cytosol at 15 uM after 24 hrs by DAPI staining based confocal laser scanning microscopic method; assay type: ADME, subcellular
[7] = Drug uptake in human T47D cell plasma membrane at 15 uM after 24 hrs by DAPI staining based confocal laser scanning microscopic method; assay type: ADME, cell membranes

## CC1CC(=O)C2=C(C1)OC1=C(C(=O)CCC1(C)C)C2c1cc2ccccc2n1Cc1ccccc1 (stereo unspecified)
T47D [1]
  IC50: 20.9 µM
Estrogen receptor
  IC50: 356 nM
PBMC
  Activity: Non-Toxic

## CC1CC(=O)C2=C(C1)OC1=C(C(=O)CC(C)C1)C2c1cc2ccccc2n1Cc1ccccc1 (stereo unspecified)
Estrogen receptor
  IC50: 482 nM
PBMC
  Activity: Non-Toxic

## CC/C(=C(\c1ccccc1)c1ccc(OCCN(C)C)cc1)c1ccccc1 [TAMOXIFEN]
MCF7
  Activity: 10 µg/mL

## CC1(C)CCC(=O)C2=C1OC1=C(C(=O)CCC1(C)C)C2c1cc2ccccc2n1Cc1ccccc1
[2]
  inhibition: inactive
PBMC
  Activity: Non-Toxic

## Oc1nc(S)nc2c1C(c1cc3ccccc3n1Cc1ccccc1)c1c(O)nc(S)nc1O2
[2]
  inhibition: inactive
PBMC
  Activity: Non-Toxic

## O=C1CC(c2ccccc2)CC2=C1C(c1cc3ccccc3n1Cc1ccccc1)C1=C(CC(c3ccccc3)CC1=O)O2 (stereo unspecified)
[2]
  inhibition: inactive
PBMC
  Activity: Non-Toxic

## CC1(C)CC(=O)C2C(C1)Oc1ccc3ccccc3c1C2c1ccc(O)cc1 (stereo unspecified)
MCF7
  Activity: 6.7 µg/mL

## CC1(C)CCC(=O)C2=C1OC1=C(C(=O)CCC1)C2c1cc2ccccc2n1Cc1ccccc1 (stereo unspecified)
[3]
  Activity: 54.3%
T47D [1]
  IC50: 16.5 µM
[4]
  Drug uptake: Not Active
Estrogen receptor
  IC50: 55 nM
PBMC
  Activity: Non-Toxic
T47D [5]
  Activity: 32.18%
[6]
  Drug uptake: Active

## Cc1c(-c2ccc(O)cc2)n(Cc2ccc(OCCN3CCCCCC3)cc2)c2ccc(O)cc12 [BAZEDOXIFENE]
T47D [1]
  IC50: 16.4 µM

## O=C1CCC2=C1C(c1cc3ccccc3n1Cc1ccccc1)C1=C(CCC1=O)O2
T47D [1]
  IC50: 25 µM
Estrogen receptor
  IC50: 51.2 nM
PBMC
  Activity: Non-Toxic

## CC1(C)CC(=O)C2=C(C1)OC1=C(C(=O)CCC1)C2c1cc2ccccc2n1Cc1ccccc1 (stereo unspecified)
T47D [1]
  IC50: 23.5 µM
Estrogen receptor
  IC50: 18.4 nM
PBMC
  Activity: Non-Toxic

## CC1CC(=O)C2=C(C1)OC1=C(C(=O)CCC1)C2c1cc2ccccc2n1Cc1ccccc1 (stereo unspecified)
[3]
  Activity: 29.7%
T47D [1]
  IC50: 17.9 µM
[7]
  Drug uptake: Active
[4]
  Drug uptake: Not Active
Estrogen receptor
  IC50: 16.6 nM
PBMC
  Activity: Non-Toxic
T47D [5]
  Activity: 31.06%

## CC1CC(=O)C2=C(C1)OC1=C(C(=O)CC(C)(C)C1)C2c1cc2ccccc2n1Cc1ccccc1 (stereo unspecified)
T47D [1]
  IC50: 19.8 µM
Estrogen receptor
  IC50: 26.6 nM
PBMC
  Activity: Non-Toxic

## CC1(C)CC(=O)C2=C(C1)OC1=C(C(=O)CC(C)(C)C1)C2c1cc2ccccc2n1Cc1ccccc1
T47D [1]
  IC50: 24.6 µM
Estrogen receptor
  IC50: 60.8 nM
PBMC
  Activity: Non-Toxic

## O=c1[nH]c2c(c(=O)[nH]1)C(c1cc3ccccc3n1Cc1ccccc1)c1c([nH]c(=O)[nH]c1=O)O2
T47D [1]
  IC50: 22.1 µM
Estrogen receptor
  IC50: 61.1 nM
PBMC
  Activity: Non-Toxic

## CC1(C)CC(=O)C2=C(C1)OC1=C(C(=O)CCC1(C)C)C2c1cc2ccccc2n1Cc1ccccc1 (stereo unspecified)
T47D [1]
  IC50: 19.3 µM
Estrogen receptor
  IC50: 587 nM
PBMC
  Activity: Non-Toxic
